Tested on: Fibroblast
Test: Multiplex assay against human fibroblast
Assay type: toxicity, cell-based
Method in brief: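 At seeding, live cells were stained with Hoechst33342, BioTracker Green Microtubule Cytoskeleton Dye, MitoTracker Red and Annexin V Alexa Fluor 680. After compound addition they were imaged on a CQ1 microscope at 37°C and 5% CO2, and CellPathfinder machine-learning gating sorted them into Hoechst high-intensity objects or normal cells, with normal cells further split into healthy, pyknosed or fragmented nuclei and pyknosed cells into mitotic or apoptotic. Tubulin, mitochondrial-mass and membrane-permeability phenotypes are given as per cents of cells with healthy nuclei.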

[1] = 12 h, 1 µM, compound concentration 1 uM, replicate 1
[2] = 12 h, 1 µM, compound concentration 1 uM, replicate 2
[3] = 12 h, 10 µM, compound concentration 10 uM, replicate 1
[4] = 12 h, 10 µM, compound concentration 10 uM, replicate 2
[5] = 24 h, 1 µM, compound concentration 1 uM, replicate 1
[6] = 24 h, 1 µM, compound concentration 1 uM, replicate 2
[7] = 24 h, 10 µM, compound concentration 10 uM, replicate 1
[8] = 24 h, 10 µM, compound concentration 10 uM, replicate 2
[9] = 48 h, 1 µM, compound concentration 1 uM, replicate 1
[10] = 48 h, 1 µM, compound concentration 1 uM, replicate 2
[11] = 48 h, 10 µM, compound concentration 10 uM, replicate 1
[12] = 48 h, 10 µM, compound concentration 10 uM, replicate 2

For `COc1cc(-n2cnc3cc(-c4ccc(Cl)cc4)sc3c2=O)ccc1OCCN1CCCC1`, the “Population Apoptotic (%)” value [1] was 52%, the “Population Fragmented Nuclei (%)” value [1] was 32% and the “Population Healthy Nuclei (%)” value [1] was 49%. For the same molecule, the “Population Hoechst High Intensity Objects (%)” value [1] was 13%, the “Population Membrane Permeable-Phenotype (%)” value [1] was 23% and the “Population Mitochondria Different-Phenotype (%)” value [1] was 13%. For the same molecule, the “Population Mitotic Cells (%)” value [1] was 47%, the “Population Normal (%)” value [1] was 86% and the “Population Pyknosed Nuclei (%)” value [1] was 18%. For the same molecule, the “Population Tubulin-Different-Phenotype (%)” value [1] was 38%, the “Total Cell Count” value [1] was 121 and the “Population Apoptotic (%)” value [2] was 71%. For the same molecule, the “Population Fragmented Nuclei (%)” value [2] was 11%, the “Population Healthy Nuclei (%)” value [2] was 77% and the “Population Hoechst High Intensity Objects (%)” value [2] was 16%. The “Population Membrane Permeable-Phenotype (%)” value [2] was 10%, the “Population Mitochondria Different-Phenotype (%)” value [2] was 44% and the “Population Mitotic Cells (%)” value [2] was 28%. The “Population Normal (%)” value [2] was 84%, the “Population Pyknosed Nuclei (%)” value [2] was 11% and the “Population Tubulin-Different-Phenotype (%)” value [2] was 34%. The “Total Cell Count” value [2] was 78, the “Population Apoptotic (%)” value [3] was 62% and the “Population Fragmented Nuclei (%)” value [3] was 33%. The “Population Healthy Nuclei (%)” value [3] was 26%, the “Population Hoechst High Intensity Objects (%)” value [3] was 14% and the “Population Membrane Permeable-Phenotype (%)” value [3] was 21%. For the same molecule, the “Population Mitochondria Different-Phenotype (%)” value [3] was 53%, the “Population Mitotic Cells (%)” value [3] was 37% and the “Population Normal (%)” value [3] was 85%. The “Population Pyknosed Nuclei (%)” value [3] was 40%, the “Population Tubulin-Different-Phenotype (%)” value [3] was 87% and the “Total Cell Count” value [3] was 141. For the same molecule, the “Population Apoptotic (%)” value [4] was 26%, the “Population Fragmented Nuclei (%)” value [4] was 22% and the “Population Healthy Nuclei (%)” value [4] was 57%. For the same molecule, the “Population Hoechst High Intensity Objects (%)” value [4] was 8%, the “Population Membrane Permeable-Phenotype (%)” value [4] was 34% and the “Population Mitochondria Different-Phenotype (%)” value [4] was 93%. The “Population Mitotic Cells (%)” value [4] was 73%, the “Population Normal (%)” value [4] was 91% and the “Population Pyknosed Nuclei (%)” value [4] was 19%. The “Population Tubulin-Different-Phenotype (%)” value [4] was 97%, the “Total Cell Count” value [4] was 75 and the “Population Apoptotic (%)” value [5] was 38%. The “Population Fragmented Nuclei (%)” value [5] was 36%, the “Population Healthy Nuclei (%)” value [5] was 47% and the “Population Hoechst High Intensity Objects (%)” value [5] was 17%. For the same molecule, the “Population Membrane Permeable-Phenotype (%)” value [5] was 17%, the “Population Mitochondria Different-Phenotype (%)” value [5] was 5% and the “Population Mitotic Cells (%)” value [5] was 61%. The “Population Normal (%)” value [5] was 82%, the “Population Pyknosed Nuclei (%)” value [5] was 15% and the “Population Tubulin-Different-Phenotype (%)” value [5] was 32%. For the same molecule, the “Total Cell Count” value [5] was 142, the “Population Apoptotic (%)” value [6] was 62% and the “Population Fragmented Nuclei (%)” value [6] was 16%. The “Population Healthy Nuclei (%)” value [6] was 71%, the “Population Hoechst High Intensity Objects (%)” value [6] was 10% and the “Population Membrane Permeable-Phenotype (%)” value [6] was 6%. For the same molecule, the “Population Mitochondria Different-Phenotype (%)” value [6] was 25%, the “Population Mitotic Cells (%)” value [6] was 37% and the “Population Normal (%)” value [6] was 89%. For the same molecule, the “Population Pyknosed Nuclei (%)” value [6] was 12%, the “Population Tubulin-Different-Phenotype (%)” value [6] was 21% and the “Total Cell Count” value [6] was 83. For the same molecule, the “Population Apoptotic (%)” value [7] was 92%, the “Population Fragmented Nuclei (%)” value [7] was 32% and the “Population Healthy Nuclei (%)” value [7] was 15%. For the same molecule, the “Population Hoechst High Intensity Objects (%)” value [7] was 16%, the “Population Membrane Permeable-Phenotype (%)” value [7] was 25% and the “Population Mitochondria Different-Phenotype (%)” value [7] was 43%. The “Population Mitotic Cells (%)” value [7] was 7%, the “Population Normal (%)” value [7] was 83% and the “Population Pyknosed Nuclei (%)” value [7] was 51%. The “Population Tubulin-Different-Phenotype (%)” value [7] was 93%, the “Total Cell Count” value [7] was 125 and the “Population Apoptotic (%)” value [8] was 47%. For the same molecule, the “Population Fragmented Nuclei (%)” value [8] was 24%, the “Population Healthy Nuclei (%)” value [8] was 52% and the “Population Hoechst High Intensity Objects (%)” value [8] was 14%. For the same molecule, the “Population Membrane Permeable-Phenotype (%)” value [8] was 42%, the “Population Mitochondria Different-Phenotype (%)” value [8] was 89% and the “Population Mitotic Cells (%)” value [8] was 52%. The “Population Normal (%)” value [8] was 85%, the “Population Pyknosed Nuclei (%)” value [8] was 23% and the “Population Tubulin-Different-Phenotype (%)” value [8] was 81%. For the same molecule, the “Total Cell Count” value [8] was 74, the “Population Apoptotic (%)” value [9] was 81% and the “Population Fragmented Nuclei (%)” value [9] was 39%. The “Population Healthy Nuclei (%)” value [9] was 48%, the “Population Hoechst High Intensity Objects (%)” value [9] was 18% and the “Population Membrane Permeable-Phenotype (%)” value [9] was 9%. The “Population Mitochondria Different-Phenotype (%)” value [9] was 4%, the “Population Mitotic Cells (%)” value [9] was 18% and the “Population Normal (%)” value [9] was 81%. The “Population Pyknosed Nuclei (%)” value [9] was 11%, the “Population Tubulin-Different-Phenotype (%)” value [9] was 22% and the “Total Cell Count” value [9] was 166. For the same molecule, the “Population Apoptotic (%)” value [10] was 33%, the “Population Fragmented Nuclei (%)” value [10] was 36% and the “Population Healthy Nuclei (%)” value [10] was 61%. The “Population Hoechst High Intensity Objects (%)” value [10] was 15%, the “Population Membrane Permeable-Phenotype (%)” value [10] was 16% and the “Population Mitochondria Different-Phenotype (%)” value [10] was 3%. The “Population Mitotic Cells (%)” value [10] was 66%, the “Population Normal (%)” value [10] was 84% and the “Population Pyknosed Nuclei (%)” value [10] was 2%. For the same molecule, the “Population Tubulin-Different-Phenotype (%)” value [10] was 51%, the “Total Cell Count” value [10] was 160 and the “Population Apoptotic (%)” value [11] was 93%. For the same molecule, the “Population Fragmented Nuclei (%)” value [11] was 52%, the “Population Healthy Nuclei (%)” value [11] was 26% and the “Population Hoechst High Intensity Objects (%)” value [11] was 37%. The “Population Membrane Permeable-Phenotype (%)” value [11] was 23%, the “Population Mitochondria Different-Phenotype (%)” value [11] was 47% and the “Population Mitotic Cells (%)” value [11] was 6%. The “Population Normal (%)” value [11] was 62%, the “Population Pyknosed Nuclei (%)” value [11] was 20% and the “Population Tubulin-Different-Phenotype (%)” value [11] was 85%. The “Total Cell Count” value [11] was 124, the “Population Apoptotic (%)” value [12] was 63% and the “Population Fragmented Nuclei (%)” value [12] was 36%. For the same molecule, the “Population Healthy Nuclei (%)” value [12] was 53%, the “Population Hoechst High Intensity Objects (%)” value [12] was 32% and the “Population Mitochondria Different-Phenotype (%)” value [12] was 30%. The “Population Mitotic Cells (%)” value [12] was 36%, the “Population Normal (%)” value [12] was 67% and the “Population Pyknosed Nuclei (%)” value [12] was 9%. For the same molecule, the “Total Cell Count” value [12] was 167.

From ChEMBL document CHEMBL4689842, “EUbOPEN Chemogenomics Library wave 1” (2021)
